Laboratory results reported in ChEMBL document CHEMBL2331246, “Synthesis and biological evaluation of substituted 2-benzoylpyridine thiosemicarbazones: novel structure-activity relationships underpinning their anti-proliferative and chelation efficacy” (Bioorg Med Chem Lett, 2013).

Experiments:
SK-N-MC [1] = assay: Inhibition of cellular iron uptake in human SK-N-MC cells assessed as iron uptake at 25 uM for 3 hrs at 37 degC relative to control; type: functional; set-up: scale not given: the % may be the effect or the level left
In short: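 59Fe-transferrin (0.75 µM) given to cells 3 h at 37 °C with or without chelator (25 µM); washed four times on ice, internalized 59Fe measured and expressed as % of control. Mean ± SD of three experiments with three determinations each.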

SK-N-MC [2] = assay: Induction of cellular iron mobility in human SK-N-MC cells assessed as iron release at 25 uM for 3 hrs at 37 degC; type: functional
In short: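 Cells prelabeled with 59Fe-transferrin (0.75 µM) 3 h at 37 °C, washed four times with ice-cold PBS, then given control medium or chelator (25 µM) 3 h at 37 °C; released 59Fe expressed as % of intracellular 59Fe. Mean ± SD, three experiments, triplicate determinations.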

SK-N-MC [3] = assay: Antiproliferative activity against human SK-N-MC cells measured after 72 hrs at 37 degC by MTT assay; type: functional, cell-based
In short: (§1)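 Cells seeded and left to attach 24 h, then exposed to control medium or chelator for 72 h at 37 °C; proliferation read by MTT assay.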

MRC5 = assay: Antiproliferative activity against human MRC5 cells measured after 72 hrs at 37 degC by MTT assay; type: functional, cell-based; details: MRC5, 72 h; in short: as §1

| SMILES | IC50 (SK-N-MC [3]) [µM] | Activity (SK-N-MC [1]) [%] | Activity (SK-N-MC [2]) [%] | IC50 (MRC5) [µM] |
| --- | --- | --- | --- | --- |
| CN(C)C(=S)NN=C(c1ccccn1)c1ccccn1 | – | 5 | – | – |
| CCNC(=S)N/N=C(/c1ccc(OC)cc1)c1cccc(C)n1 | > 6.25 | 14 | 15 | > 6.25 |
| COc1ccc(/C(=N/NC(=S)N(C)C)c2cccc(C)n2)cc1 | 2.2 | 14 | 15 | > 6.25 |
| Cc1cccc(/C(=N\NC(=S)N(C)C)c2ccccc2)n1 | 0.009 | 14 | 9 | 0.021 |
| C=CCNC(=S)N/N=C(/c1ccc(OC)cc1)c1cccc(C)n1 | > 6.25 | 14 | 15 | > 6.25 |
| CCNC(=S)N/N=C(/c1ccccc1)c1cccc(C)n1 | 0.88 | 14 | 9 | > 6.25 |
| Cc1cccc(/C(=N\NC(=S)Nc2ccccc2)c2ccccc2)n1 | 2.8 | 58 | 9 | > 6.25 |
| CNC(=S)N/N=C(/c1ccc(OC)cc1)c1cccc(C)n1 | > 6.25 | 22 | 42 | > 6.25 |
| C=CCNC(=S)N/N=C(/c1ccc(OC)c(OC)c1)c1cccc(C)n1 | > 6.25 | 14 | 21 | > 6.25 |
| COc1ccc(/C(=N/NC(N)=S)c2cccc(C)n2)cc1OC | > 6.25 | 14 | 21 | > 6.25 |
| COc1ccc(/C(=N/NC(N)=S)c2cccc(C)n2)cc1 | > 6.25 | 14 | 15 | > 6.25 |
| CNC(=S)N/N=C(/c1ccc(OC)c(OC)c1)c1cccc(C)n1 | > 6.25 | 14 | 21 | > 6.25 |
| COc1ccc(/C(=N/NC(=S)Nc2ccccc2)c2cccc(C)n2)cc1OC | 0.62 | 58 | 21 | 2.11 |

The next lines start with results.

| IC50 (SK-N-MC [3]) [µM] | SMILES | Activity (SK-N-MC [1]) [%] | Activity (SK-N-MC [2]) [%] | IC50 (MRC5) [µM] |
| --- | --- | --- | --- | --- |
| 2.48 | COc1ccc(/C(=N/NC(=S)N(C)C)c2cccc(C)n2)cc1OC | 14 | 41 | > 6.25 |
| 5.32 | CNC(=S)N/N=C(/c1ccccc1)c1cccc(C)n1 | 14 | 9 | > 6.25 |
| > 6.25 | C=CCNC(=S)N/N=C(/c1ccccc1)c1cccc(C)n1 | 14 | 9 | > 6.25 |
| 21.6 | CC(=O)N(O)CCCCCNC(=O)CCC(=O)N(O)CCCCCNC(=O)CCC(=O)N(O)CCCCCN [DEFEROXAMINE] | 80 | – | – |
| > 6.25 | CCNC(=S)N/N=C(/c1ccc(OC)c(OC)c1)c1cccc(C)n1 | 14 | 21 | > 6.25 |
| > 6.25 | Cc1cccc(/C(=N\NC(N)=S)c2ccccc2)n1 | 14 | 9 | > 6.25 |
| 1.75 | COc1ccc(/C(=N/NC(=S)Nc2ccccc2)c2cccc(C)n2)cc1 | 58 | 15 | 3.81 |
